HTR2A ag = agonists of mouse serotonin 5-HT2A receptor (HTR2A); AID 624169; activation, % at 7.6 µM; actives 0.66% (n = 360,000); P35363; CHO-K1 mHTR2A beta-arrestin complementation, luminescence; percent of 30 µM serotonin response;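 active = activation above a run cutoff, the mean activation of all tested compounds plus 3 SD, cut at about 14% in these data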
AI-2 QS modul = modulates the Vibrio harveyi AI-2 quorum sensing system; Vibrio harveyi JMH597 AI-2 luminescence/OD600 ratio, 9 h; stronger effect = lower value; strain lacks LuxN and CqsS sensors; 0 = neutral-control median; activity change, % at 7.5 µM; actives 0.4% (n = 300,000); AID 2094; in the data active = activity change below about -75%, passing the limit was not always enough;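 note: luminescence divided by OD600 gain over 9 h not by final OD600 alone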
AHR act = activates the human aryl hydrocarbon receptor; AHR-responsive luciferase reporter cells, luminescence; activation, % at 5 µM; actives 2.5% (n = 320,000); AID 2796; in the data active = activation above about 47%
Target sequence (P35869 whole entry, looked up): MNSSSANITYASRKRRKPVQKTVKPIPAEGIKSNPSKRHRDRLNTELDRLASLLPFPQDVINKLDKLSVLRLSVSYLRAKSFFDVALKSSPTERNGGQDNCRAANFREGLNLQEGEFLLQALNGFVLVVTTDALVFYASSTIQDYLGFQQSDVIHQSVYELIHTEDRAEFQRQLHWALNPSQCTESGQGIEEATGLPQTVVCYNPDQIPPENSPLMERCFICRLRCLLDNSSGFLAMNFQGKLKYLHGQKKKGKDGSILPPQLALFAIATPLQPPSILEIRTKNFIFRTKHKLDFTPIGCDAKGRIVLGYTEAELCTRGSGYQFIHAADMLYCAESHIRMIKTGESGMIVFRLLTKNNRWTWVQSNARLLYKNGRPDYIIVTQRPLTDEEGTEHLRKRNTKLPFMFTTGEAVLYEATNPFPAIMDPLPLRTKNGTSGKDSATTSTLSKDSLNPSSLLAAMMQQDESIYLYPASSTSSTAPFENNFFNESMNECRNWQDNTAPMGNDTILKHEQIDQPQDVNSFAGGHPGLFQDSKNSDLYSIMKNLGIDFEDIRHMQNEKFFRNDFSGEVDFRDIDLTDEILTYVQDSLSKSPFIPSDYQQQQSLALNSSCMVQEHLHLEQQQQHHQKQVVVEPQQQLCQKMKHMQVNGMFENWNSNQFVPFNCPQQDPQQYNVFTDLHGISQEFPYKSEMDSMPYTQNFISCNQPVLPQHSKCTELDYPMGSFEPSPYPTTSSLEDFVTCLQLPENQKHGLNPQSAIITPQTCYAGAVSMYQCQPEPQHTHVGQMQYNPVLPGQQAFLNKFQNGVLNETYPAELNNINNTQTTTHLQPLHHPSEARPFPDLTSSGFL
Tb MetRS inh = blocks T. brucei methionyl-tRNA synthetase activity. purified T. brucei MetRS, ATP depletion, Kinase-Glo luminescence. inhibition, % at 11.9 µM. actives 0.4% (n = 360,000). AID 624268;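 active = inhibition above a per-plate cutoff of the control wells' mean inhibition plus 3 SD, cut at about 5.5% in these data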
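Dosing: 11.9 µM single point; system: parasite MetRS enzyme; technique: luminescence of leftover ATP; times: 15 min enzyme-compound preincubation, 2 h reaction, 10 min detection, 25 °C; replicates: each compound tested once; read-out basis: percent inhibition relative to median high and low control wells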
bovine MsrA act = bovine methionine sulfoxide reductase A activation | AID 602163 | activation, % at 10.6 µM | actives 0.3% (n = 360,000) | purified bovine MsrA, absorbance read-out; in the data active = activation above about 7.5%
MsrA inh = bovine MsrA inhibition. purified bovine MsrA, absorbance read-out. inhibition, % at 15.5 µM. actives 0.75% (n = 360,000). AID 651718
MsrA conf = confirmation of bovine MsrA inhibitors; shares compounds with MsrA inh; purified bovine MsrA, absorbance read-out; inhibition, % at 15.5 µM; actives 41% (n = 2,300);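 note: coupled to thioredoxin reductase with NADPH and selenocystamine and DMSO as substrate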
Each line names hits and unclear results; the compound was inactive in the other large screens (follow-up assays come after a bar, where shown). Compounds with a hit are over-represented: about 4.4% of the library has one in this group of screens. Cut-off read from the data, not from the text of the source, unless noted: active = inhibition above about 4.5%; inactive = the rest.

NC(=O)c1c(N)[nH]c(C(=O)c2ccccc2)c1-c1ccc2ccccc2c1	none (no result: HTR2A ag, AI-2 QS modul, AHR act, Tb MetRS inh, bovine MsrA act)
CC(=O)OC[C@@H]1CN(Cc2ccccc2)C[C@H](n2cnc3c(N(C)C(C)C)ncnc32)O1	none (no result: AI-2 QS modul, AHR act)
CN(C(=O)[C@@H](Cc1ccccc1)NC(=O)[C@H]1O[C@@H](n2cnc3c(=O)[nH]c(N)nc32)[C@H](O)[C@@H]1O)C1CCCCC1	none (no result: HTR2A ag, AI-2 QS modul, AHR act, Tb MetRS inh, bovine MsrA act)
C=CCN=C1NC(c2ccc(Cl)cc2)C(C(=O)OC)=C(C)N1Cc1cccc(C(F)(F)F)c1 (centres undefined)	none (no result: HTR2A ag, AI-2 QS modul, AHR act, Tb MetRS inh, bovine MsrA act)
CC1CCN(CCCN2C(=O)C3C(C(=O)Nc4ccc(Cl)cc4)C4C=CC3(O4)C2C(=O)NC2CCCCC2)CC1 (centres undefined)	none (no result: AI-2 QS modul)
Cc1csc(Nc2nc(N)c(C(=O)Nc3ccccc3)o2)n1	MsrA inh 5.7 | MsrA conf 5.0
Cn1c(/C=N/O)nc2ccccc21	none
CCOC(=O)c1cc(C(C)(C)C)nc(SC)c1C#N	MsrA inh 6.2 | MsrA conf inactive
Cc1[nH]nc2c1C(c1ccsc1)C1=C(CC(C)(C)CC1=O)N2 (centres undefined)	MsrA inh 4.7 | MsrA conf inactive
CCN(CC)C(CNC(=O)c1cc(=O)[nH]c2ccccc12)c1ccccc1Cl (centres undefined)	none
O=C(N/N=C/c1cnc(N2CCOCC2)s1)c1ccccc1	MsrA inh 5.2 | MsrA conf 5.1
Cc1ccc(C)c(Nc2c([N+](=O)[O-])cc(C(=O)N3CC(=O)Nc4ccccc43)cc2[N+](=O)[O-])c1	MsrA inh 12 | MsrA conf 9.9
NS(=O)(=O)c1ccc(CCNC(=O)C(=O)c2cn(CC(=O)N3CCOCC3)c3ccccc23)cc1	none
CC(=O)Nc1ccc(NC(=O)Cn2cc3c(n2)CCCC3)cc1	none
Cc1ccc(C)c(NC(=O)/C(C#N)=C/c2ccc[nH]2)c1	MsrA inh 9.3 | MsrA conf 11
CC1(C)S/C(=N/N=C/c2cccs2)NC1=O	MsrA inh 4.7 | MsrA conf inactive
COCCNc1nc(Nc2ccc(C#N)cc2)c2sccc2n1	MsrA inh 5.1 (no result: AI-2 QS modul, AHR act) | MsrA conf inactive
CCOc1cc(S(=O)(=O)NCc2ccc(OC)cc2)c(OCC)cc1-n1cnnn1	none
O=C(NCCc1nnc2ccc(N3CCCC3)nn12)c1ccccc1	none
CCOC(=O)c1c(-c2ccccc2)csc1NC(=O)CCN1CCOCC1	none
CCOc1ccc(/C=N/n2nnnc2N)cc1OCC	MsrA inh 4.8 | MsrA conf inactive
CCOC(=O)c1c(-c2ccccc2)oc2ccc(OCC(O)CNCCN(C)C)cc12 (centres undefined)	none
CC(=O)C1=C(C)N(Cc2ccc(F)cc2)C(=S)NC1c1cccc(F)c1 (centres undefined)	none (no result: HTR2A ag, AI-2 QS modul, AHR act, Tb MetRS inh, bovine MsrA act)
Cc1[nH]c2ccccc2c1/C=N/NC(N)=S	MsrA inh 5.8 | MsrA conf 4.7
CC(=O)Nc1cccc(-c2ccnc3c2CC(C)(C(=O)NCc2ccc(N(C)C)cc2)O3)c1 (centres undefined)	none (no result: AI-2 QS modul, AHR act)
Clc1ccccc1-c1ccc(/C=N/n2cnnc2)o1	MsrA inh 5.7 | MsrA conf 5.5
COC(=O)N/N=C/c1cc(OC)c(O)c([N+](=O)[O-])c1	none
CC(C)(C)OC(=O)N[C@H]1C=C[C@@H](CC(=O)OCC(F)(F)F)C1	none (no result: HTR2A ag, AI-2 QS modul, AHR act, Tb MetRS inh, bovine MsrA act)
Cc1cc(/C=C(\C#N)C(=O)O)c(C)n1CC(C)C	MsrA inh 7.2 | MsrA conf inactive
Cc1ccc(/C=C/C(=O)OCC(=O)NC(C)c2ccccc2)o1 (centres undefined)	MsrA inh 6.5 (no result: AI-2 QS modul) | MsrA conf inactive
CCOc1ccc(NC(=O)CN(C)C(=O)c2ccc(OCC(=O)N3CCOCC3)c(OC)c2)cc1OCC	none (no result: AI-2 QS modul, AHR act)
CCOc1cc(S(=O)(=O)NCc2ccco2)c(OCC)cc1-n1cnnn1	MsrA inh 7.7 | MsrA conf inactive
O=C(N/N=C/C=C/c1ccccc1)c1cccnc1	MsrA inh 5.3 | MsrA conf 4.9
O=C(O)c1cccc(NS(=O)(=O)c2ccc3c(c2)C(=O)c2ccccc2C3=O)c1	MsrA inh 33 | MsrA conf 25
COc1cc(/C=C(\C#N)C(=O)NCC2CCCO2)ccc1O (centres undefined)	none
N#C/C(=C/c1ccc(Sc2nc3ccccc3[nH]2)o1)c1cccc(F)c1	none

Screening results deposited in PubChem BioAssay by several laboratories.
